In ChEMBL document CHEMBL5029189, “Development of a 1,2,4-Triazole-Based Lead Tankyrase Inhibitor: Part II” (J Med Chem, 2021):
Each block holds one molecule with its values, some of them ahead of it. Active and inactive are the calls of the source. No cut-off for these calls is given here.

Experiments:
[1] = Inhibition of Wnt/beta-catenin signaling pathway in HEK293T cells incubated for 24 hrs by dual-Glo luciferase assay; type: cell-based; settings: Homo sapiens, HEK-293T
Outline: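 Luciferase-based WNT/β-catenin pathway reporter in human HEK293 cells, run as in earlier work with a reference tankyrase inhibitor included. Each concentration tested in triplicate. IC50 derived by curve fitting, with T/F-tests applied to the fit.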

[2] = Apparent permeability across apical to basolateral side in human Caco-2 cells at 10 uM incubated for 120 mins by LC-MS/MS analysis; type: ADME, cell-based
Salmonella typhimurium [3] = experiment: Genotoxicity in Salmonella typhimurium TA98 in presence of rat liver S9 fraction by Ames test; type: toxicity, organism-based; settings: salmonella enterica subsp. enterica serovar typhimurium
[4] = Metabolic stability in human liver microsomes assessed as intrinsic clearance measured per mg protein incubated up to 60 mins in presence of NADPH by UPLC-MS/MS analysis; type: ADME, Microsome
Salmonella typhimurium [5] = experiment: Genotoxicity in Salmonella typhimurium TA100 in presence of rat liver S9 fraction by Ames test; type: toxicity, organism-based; settings: salmonella enterica subsp. enterica serovar typhimurium
[6] = Metabolic stability in mouse liver microsomes assessed as intrinsic clearance measured per mg protein incubated up to 60 mins in presence of NADPH by UPLC-MS/MS analysis; type: ADME, Microsome; settings: read-out: CLH
COLO 320DM [7] = experiment: Inhibition of Wnt/beta-catenin signaling pathway in human COLO 320DM cells assessed as stabilization of AXIN2 at 0.1 to 100 nM by immunoblot analysis; type: cell-based; settings: dose 0.1-100 nM
COLO 320DM [8] = experiment: Inhibition of Wnt/beta-catenin signaling pathway in human COLO 320DM cells assessed as reduction in DKK1 level qRT-PCR analysis; type: cell-based; settings: dose 0.1-100 nM
COLO 320DM [9] = experiment: Inhibition of Wnt/beta-catenin signaling pathway in human COLO 320DM cells assessed as effect on TNKS1/2 level by immunoblot analysis; type: cell-based; settings: dose 0.1-100 nM
COLO 320DM [10] = experiment: Inhibition of Wnt/beta-catenin signaling pathway in human COLO 320DM cells assessed as reduction in AXIN2 level qRT-PCR analysis; type: cell-based; settings: dose 0.1-100 nM
COLO 320DM [11] = experiment: Inhibition of Wnt/beta-catenin signaling pathway in human COLO 320DM cells assessed as reduction in cytoplasmic beta-catenin level at 0.1 to 100 nM by immunoblot analysis; type: cell-based; settings: dose 0.1-100 nM
COLO 320DM [12] = experiment: Inhibition of Wnt/beta-catenin signaling pathway in human COLO 320DM cells assessed as reduction in nuclear beta-catenin level at 0.1 to 100 nM by immunoblot analysis; type: cell-based; settings: dose 0.1-100 nM
COLO 320DM [13] = experiment: Inhibition of Wnt/beta-catenin signaling pathway in human COLO 320DM cells assessed as reduction in NKD1 level qRT-PCR analysis; type: cell-based; settings: dose 0.1-100 nM
COLO 320DM [14] = experiment: Inhibition of Wnt/beta-catenin signaling pathway in human COLO 320DM cells assessed as reduction in APCDD1 level qRT-PCR analysis; type: cell-based; settings: dose 0.1-100 nM
[15] = target: T1, Nuclear receptor subfamily 1 group I member 2 (Homo sapiens, UniProt O75469); experiment: Inhibition of PXR (unknown origin) at 100 uM
T1 sequence (O75469 whole entry): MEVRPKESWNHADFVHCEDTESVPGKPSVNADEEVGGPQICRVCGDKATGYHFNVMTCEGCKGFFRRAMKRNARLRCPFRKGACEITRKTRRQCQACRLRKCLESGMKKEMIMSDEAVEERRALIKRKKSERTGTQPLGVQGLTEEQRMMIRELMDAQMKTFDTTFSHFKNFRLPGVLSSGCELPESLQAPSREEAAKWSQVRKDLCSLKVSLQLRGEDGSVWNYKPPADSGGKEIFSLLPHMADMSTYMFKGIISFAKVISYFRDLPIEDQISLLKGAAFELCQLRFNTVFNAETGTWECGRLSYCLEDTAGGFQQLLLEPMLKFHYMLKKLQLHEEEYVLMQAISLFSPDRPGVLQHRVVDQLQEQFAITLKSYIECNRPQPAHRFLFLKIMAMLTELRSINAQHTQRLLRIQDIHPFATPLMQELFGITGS

COLO 320DM [16] = experiment: Inhibition of Wnt/beta-catenin signaling pathway in human COLO 320DM cells assessed as stabilization of AXIN1 at 0.1 to 100 nM by immunoblot analysis; type: cell-based; settings: dose 0.1-100 nM

Compound: CCOc1ccc(-c2nnc([C@H]3C[C@H](NC(=O)c4ccnc5cccnc45)C3)n2-c2ccccc2F)nc1
IC50 [1]: 0.63 nM

Compound: CCOc1ccc(-c2nnc([C@H]3C[C@H](NC(=O)c4ccnc5cc(F)cnc45)C3)n2-c2ccccc2F)nc1
IC50 [1]: 0.17 nM

Papp A→B at 2 h, 10 µM [2]: 39.5 ×10⁻⁶ cm/s
microsomal CLint [4]: < 5 µL/min/mg
microsomal CLint [6]: 27 µL/min/mg
Compound: CCOc1ccc(-c2nnc([C@H]3C[C@H](NC(=O)c4ccccn4)C3)n2-c2ccccc2F)nc1
Activity (Salmonella typhimurium [3]): Non-Toxic
Activity (Salmonella typhimurium [5]): Non-Toxic

IC50 [15]: Not Active
Compound: CCOc1ccc(-c2nnc([C@H]3C[C@H](NC(=O)c4cccc5nccnc45)C3)n2-c2ccccc2F)nc1
Activity (Salmonella typhimurium [3]): Non-Toxic
inhibition (COLO 320DM [7]): Active
inhibition (COLO 320DM [8]): Dose-Dependent Effect
Activity (Salmonella typhimurium [5]): Non-Toxic
inhibition (COLO 320DM [9]): Dose-Dependent Effect
inhibition (COLO 320DM [10]): Dose-Dependent Effect
inhibition (COLO 320DM [11]): Active
inhibition (COLO 320DM [12]): Active
inhibition (COLO 320DM [13]): Dose-Dependent Effect
inhibition (COLO 320DM [14]): Dose-Dependent Effect
inhibition (COLO 320DM [16]): Active
